# Screening results as filed in PubChem BioAssay.
# Sampled rows, rich in hits. Any-hit rate of the full collection: about 1.6%.
# PvdQ acylase: blocks Pseudomonas aeruginosa PvdQ acylase activity. purified PvdQ acylase, fluorescence plate reader. inhibition, % at 10 µM. 0.063% of 340,000 active. AID 488965; in the data active = inhibition above about 30%, passing the limit was not always enough;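 also: 0% = vehicle neutral wells and 100% = reference inhibitor wells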
# dFosB act: mouse delta FosB homodimer activation; P13346; purified delta FosB, TAMRA-CDK5 oligo fluorescence polarization; percent of positive-control signal above neutral wells; activation, % at 25 µM; 0.99% of 340,000 active; AID 493131;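 active = mean activation above about 17%, with every replicate also reaching it, limit read from the data, passing the limit was not always enough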
# Target sequence (P13346 whole entry, looked up): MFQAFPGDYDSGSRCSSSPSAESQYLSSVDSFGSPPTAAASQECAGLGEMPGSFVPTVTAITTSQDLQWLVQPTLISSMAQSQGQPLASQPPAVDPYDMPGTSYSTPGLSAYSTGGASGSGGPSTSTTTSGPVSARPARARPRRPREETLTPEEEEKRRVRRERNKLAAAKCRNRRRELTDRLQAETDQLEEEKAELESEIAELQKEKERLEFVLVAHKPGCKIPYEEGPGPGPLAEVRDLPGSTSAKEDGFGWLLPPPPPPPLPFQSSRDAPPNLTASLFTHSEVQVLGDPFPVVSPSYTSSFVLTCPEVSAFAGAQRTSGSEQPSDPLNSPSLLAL
# SR-BI uptake up: activators of SR-BI mediated HDL lipid uptake; 0.096% of 320,000 active; CHO ldlA[mSR-BI] cells, DiI-HDL uptake fluorescence, 3 h; 100 = double the neutral-control signal; activation, % at 12.5 µM;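 active = mean replicate activation of at least 60% and every replicate at or above 60%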;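 also: 0% = median plate neutral-control signal and 100% = twice that signal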
#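 system = CHO ldlA[mSR-BI] cells, LDL receptor-null, SR-BI overexpressing | medium = Ham's F12 with 0.5% BSA, HEPES 25 mM, pH 7.4 | probe or stimulus = DiI-HDL 10 µg/mL | compound dosing = single-point compound dose | incubation = compound exposure 3 h, 37 °C | technique = DiI fluorescence, bottom read | read-out = cell-associated DiI fluorescence as measure of HDL uptake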
# RAD54 branch: blocks human RAD54 Holliday junction branch migration; Q92698; FAM/BHQ fluorescence; inhibition, % at 10.4 µM; 0.14% of 360,000 active; AID 602329;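 active = mean normalized replicate activity at least 40 and at least half of replicates scoring 40 or more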;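 also: 0% = median of neutral control wells and 100% = median of positive control wells; inhibitors cause a drop in the FAM fluorescence signal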
# SR-BI DiI inh: inhibitors of mouse SR-BI mediated HDL lipid uptake | AID 488896 | Q61009 | ldlA[mSR-BI] CHO cells, DiI-HDL uptake fluorescence, 3 h | 0.96% of 320,000 active | inhibition, % at 12.5 µM;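 active = mean replicate inhibition of at least 70% and a set share of replicates each scoring 70 or more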;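 also: 0% = median of neutral control wells and 100% = median of positive control wells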
# S100A4 MyoIIA: S100A4-myosin IIA interaction inhibition; 0.14% of 360,000 active; inhibition, % at 10.7 µM; P26447; S100A4/TAMRA-MyoIIA peptide fluorescence polarization;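 active = mean inhibition of at least 70% across replicates, with every replicate also reaching that level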
# Target sequence (P26447 whole entry, looked up): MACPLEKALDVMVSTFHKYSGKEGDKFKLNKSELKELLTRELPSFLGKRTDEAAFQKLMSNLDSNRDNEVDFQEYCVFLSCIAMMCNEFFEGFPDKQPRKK
#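 Test system: S100A4 monomer protein. Medium: HEPES buffer with Ca2+, pH 7.2. Reagent: fluorescent myosin IIA peptide, 5 nM. Compound dosing: single-point compound testing. Timing: 5 min between mix addition and reading. Benchmarks: DMSO neutral and TFP positive wells.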
# The depositor's hits bear a star; / = not tested or not shown.
SMILES,PvdQ acylase,dFosB act,SR-BI uptake up,RAD54 branch,SR-BI DiI inh,S100A4 MyoIIA
CCC(=O)Nc1ccc2c(c1)OC[C@H](C)N(Cc1ccccn1)C[C@@H](C)[C@H](OC)CN(C)C2=O,/,/,/,1,/,-10
Cc1cc(NC(=O)c2cnn3c(C(F)(F)F)cc(-c4ccc(Br)cc4)nc23)no1,-6,-4,-77,4,77*,/
COC(=O)[C@@H]1C[C@H]2CC[C@H](O)C[C@H]2N1Cc1ccc(C)s1,-16,-10,60*,-3,-60,-6
COc1ccc([N+](=O)[O-])cc1N/C(=N/S(=O)(=O)c1ccccc1)c1ccccc1,2,-7,-73,-1,73*,1
Cc1cccnc1Nc1nc(-c2ccc(O)cc2O)cs1,-3,-13,-71,-7,71*,/
COc1cccc(NC(=O)c2cc(-c3ccc(C)o3)nc3ccccc23)c1,1,-7,-77,-3,77*,5
COc1cc(C(=O)NCC2CCCCC2)ccc1OCc1c(C)noc1C,-18,-5,-37,1,37,1
COc1ccc2cc(C(=O)N/N=C/c3sc4ccccc4c3O)ccc2c1,-6,-2,-96,/,96*,-11
COc1ccc(S(=O)(=O)Nc2ccc3c(c2)C(=O)N([C@@H](C)CO)C[C@@H](C)[C@H](CN(C)C(=O)Nc2ccccc2)OCCCC[C@@H](C)O3)cc1,/,/,/,3,/,103*
O=C(NCc1cccc2[nH]ccc12)C1CCC(=O)N(CCc2ccccc2)C1 (centres undefined),-7,-12,120*,-4,-120,3
COCCn1c(=N)c(C(=O)NCCc2ccccc2)cc2c(=O)n3cccc(C)c3nc21,-37,-2,11,/,-11,/
COc1ccc(-c2sc3ccccc3c2-c2ccc(OCCN(C)C)cc2)cc1,-14,25*,-2,6,2,1
Cc1ccc(S(=O)(=O)N[C@H]2CC[C@H](CCn3cc(C4CCCCC4)nn3)O[C@@H]2CO)cc1,/,/,/,-3,/,7
CC(=O)c1ccc(NC(=O)c2ccc(NC(=O)CCS(=O)(=O)c3cccs3)cc2)cc1,2,-5,-66,/,66,10
COc1ccc(C=O)cc1Cn1c(=O)n(CCC(=O)NCc2ccco2)c(=O)c2sccc21,-4,94*,-15,/,15,10
Cc1noc(C)c1NC(=O)Nc1ccc2c(c1)C(=O)N([C@@H](C)CO)C[C@H](C)[C@@H](CN(C)C(=O)Nc1c(C)noc1C)OCCCC[C@H](C)O2,/,/,/,9,/,3
CCn1c(Cn2nnc(-c3ccccc3)n2)nnc1SCC(=O)Nc1cccc(C)c1C,-6,-11,-76,-1,76*,/
NC(=O)c1ccc(N=Nc2c(-c3ccccc3)[nH]n(-c3ccccc3)c2=O)cc1,/,/,/,/,/,-2
Cc1ccc(NC(=S)Nc2cccc3cnccc23)cc1C,6,-10,-75,5,75*,-4
COc1cc2c(cc1NC(=O)c1cccc(Br)c1)CCCC2,-11,-4,-73,1,73*,/
CN(C)C(=O)c1cccc(-c2ccc3c(c2)[C@H]2[C@H](CCN2C(=O)C2CC2)[C@@H](CO)N3)c1,/,/,/,3,/,78*
C[n+]1c(-c2ccccc2)cc2c(=Cc3ccccc3)c3ccccc3n21,-17,-1,-44,/,44,-50
CC=Cc1ccc2n(c1=O)C[C@@H]1[C@@H](CO)[C@H](C(=O)NCc3ccc4c(c3)OCO4)[C@H]2N1C(=O)CC (mixture of isomers),/,/,/,0,/,0
COc1ccc(NC(=O)N(C)C[C@H]2Oc3c(NC(=O)c4nc5ccccc5s4)cccc3C(=O)N([C@H](C)CO)C[C@@H]2C)cc1,/,/,/,4,/,-8
CCOC(=O)c1c(-c2ccccc2)csc1NC(=O)CCN1C(=O)c2ccccc2C1=O,-13,-3,3,-9,-3,3
O=C(COC(=O)/C=C/c1ccc(OC(F)F)cc1)Nc1cccc(S(=O)(=O)N2CCCC2)c1,-14,-7,-7,2,7,-3
C[C@H](CO)N1C[C@H](C)[C@H](CN(C)S(=O)(=O)c2ccc(F)cc2)Oc2c(NC(=O)C3CC3)cccc2C1=O,/,/,/,-15,/,-34
C[C@H]1CN([C@@H](C)CO)C(=O)c2cccc(NC(=O)C3CC3)c2O[C@H]1CN(C)C(=O)Nc1ccc(C(F)(F)F)cc1,/,/,/,-8,/,-11
CN=C1SC(CC(=O)Nc2ccccc2F)C(=O)N1/N=C/c1ccc(O)c(OC)c1 (centres undefined),-12,-3,-74,/,74*,-4
